According to ChEMBL document CHEMBL1649176, “Contribution of oxidative damage to antimicrobial lethality” (2009):
In brackets after ≈: the same amount, converted by molar mass. Activity calls are given as the source filed them. The rule behind the calls is not given here.

Assays:
[1] = system: Escherichia coli; test: Bactericidal activity against ahpC gene-deficient Escherichia coli K-12 3200 at 100 times MIC; assay type: functional, organism-based
[2] = system: Escherichia coli; test: Bactericidal activity against katG,katE gene-deficient Escherichia coli K-12 3201 at 100 times MIC; assay type: functional, organism-based
[3] = system: Escherichia coli; test: Bactericidal activity against katG gene-deficient Escherichia coli K-12 3157 at 100 times MIC; assay type: functional, organism-based
[4] = system: Escherichia coli; test: Bactericidal activity against Escherichia coli K-12 BW25113 at 100 times MIC; assay type: functional, organism-based
[5] = system: Escherichia coli; test: Bactericidal activity against sodB gene-deficient Escherichia coli K-12 3145 after 2 hrs; assay type: functional, organism-based
[6] = system: Escherichia coli; test: Bactericidal activity against sodB gene-deficient Escherichia coli K-12 3145 at 0.4 ug/ml; assay type: functional, organism-based
[7] = system: Escherichia coli; test: Bactericidal activity against sodA gene-deficient Escherichia coli K-12 3144 after 2 hrs; assay type: functional, organism-based
[8] = system: Escherichia coli; test: Bactericidal activity against sodA gene-deficient Escherichia coli K-12 3144 at 0.4 ug/ml; assay type: functional, organism-based
[9] = system: Escherichia coli; test: Bactericidal activity against katG gene-deficient Escherichia coli K-12 3157 after 18 hrs; assay type: functional; conditions: K-12 3157, 18 h
[10] = system: Escherichia coli; test: Bactericidal activity against katG gene-deficient Escherichia coli K-12 3157 at 10 times MIC pretreated with 250 uM bipyridyl relative to wild-type; assay type: functional
[11] = system: Escherichia coli; test: Bactericidal activity against sodB gene-deficient Escherichia coli K-12 3145 after 18 hrs; assay type: functional; conditions: K-12 3145, 18 h
[12] = system: Escherichia coli; test: Bactericidal activity against sodB gene-deficient Escherichia coli K-12 DKsodB after 2 hrs; assay type: functional, organism-based
[13] = system: Escherichia coli; test: Bactericidal activity against katG gene-deficient Escherichia coli K-12 3157 at 10 times MIC relative to wild-type; assay type: functional
[14] = system: Escherichia coli; test: Bactericidal activity against sodA gene-deficient Escherichia coli K-12 3144 after 18 hrs; assay type: functional; conditions: K-12 3144, 18 h
[15] = system: Escherichia coli; test: Antimicrobial activity against Escherichia coli K-12 BW25113 by broth dilution method; assay type: functional
In short: (§1)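 Broth dilution in LB medium, about 10^5 bacteria per 1-ml tube, with drug concentrations rising in 50% increments. Tubes were incubated overnight at 37°C and read visually. MIC was the lowest concentration that prevented visible growth.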

[16] = system: Escherichia coli; test: Bactericidal activity against katG gene-deficient Escherichia coli K-12 3157 after 2 hrs relative to wild-type; assay type: functional
[17] = system: Escherichia coli; test: Bactericidal activity against katG,katE gene-deficient Escherichia coli K-12 3201 after 18 hrs; assay type: functional; conditions: K-12 3201, 18 h
[18] = system: Escherichia coli; test: Bactericidal activity against katG gene-deficient Escherichia coli K-12 3157 at 10 times MIC pretreated with 100 mM thiourea relative to wild-type; assay type: functional
[19] = system: Escherichia coli; test: Bactericidal activity against katE gene-deficient Escherichia coli K-12 3202 after 18 hrs; assay type: functional; conditions: K-12 3202, 18 h
[20] = system: Escherichia coli; test: Bactericidal activity against katG gene-deficient Escherichia coli K-12 3157 after 2 hrs pretreated with 100 mM thiourea relative to wild-type; assay type: functional
[21] = system: Escherichia coli; test: Bactericidal activity against katG,katE gene-deficient Escherichia coli K-12 3201 at 10 times MIC relative to wild-type; assay type: functional
[22] = system: Escherichia coli; test: Bactericidal activity against sodA, sodB gene-deficient Escherichia coli K-12 3156 after 2 hrs relative to wild-type; assay type: functional
[23] = system: Escherichia coli; test: Bactericidal activity against Escherichia coli K-12 BW25113 after 18 hrs; assay type: functional; conditions: K-12 BW25113, 18 h
[24] = system: Escherichia coli; test: Bactericidal activity against sodB gene-deficient Escherichia coli K-12 DKsodB at 0.4 ug/ml; assay type: functional, organism-based
[25] = system: Escherichia coli; test: Antimicrobial activity against sodA gene-deficient Escherichia coli K-12 3144 by broth dilution method; assay type: functional; in short: as §1
[26] = system: Escherichia coli; test: Antimicrobial activity against ahpC gene-deficient Escherichia coli K-12 3200 by broth dilution method; assay type: functional; in short: as §1
[27] = system: Escherichia coli; test: Bactericidal activity against sodA, sodB gene-deficient Escherichia coli K-12 3156 at 0.4 ug/ml relative to wild-type; assay type: functional
[28] = system: Escherichia coli; test: Antimicrobial activity against sodB gene-deficient Escherichia coli K-12 DKsodB by broth dilution method; assay type: functional; in short: as §1
[29] = system: Escherichia coli; test: Antimicrobial activity against katG gene-deficient Escherichia coli K-12 3157 by broth dilution method; assay type: functional; in short: as §1
[30] = system: Escherichia coli; test: Bactericidal activity against sodB gene-deficient Escherichia coli K-12 DK after 18 hrs; assay type: functional
[31] = system: Escherichia coli; test: Antimicrobial activity against sodB gene-deficient Escherichia coli K-12 3145 by broth dilution method; assay type: functional; in short: as §1
[32] = system: Escherichia coli; test: Bactericidal activity against ahpC gene-deficient Escherichia coli K-12 3200 after 18 hrs; assay type: functional; conditions: K-12 3200, 18 h
[33] = system: Escherichia coli; test: Antimicrobial activity against sodA, sodB gene-deficient Escherichia coli K-12 3156 by broth dilution method; assay type: functional; in short: as §1
[34] = system: Escherichia coli; test: Bactericidal activity against katG gene-deficient Escherichia coli K-12 3157 after 2 hrs pretreated with 250 uM bipyridyl relative to wild-type; assay type: functional
[35] = system: Escherichia coli; test: Antimicrobial activity against katG,katE gene-deficient Escherichia coli K-12 3201 by broth dilution method; assay type: functional; in short: as §1
[36] = system: Escherichia coli; test: Antimicrobial activity against katE gene-deficient Escherichia coli K-12 3202 by broth dilution method; assay type: functional; in short: as §1
[37] = system: Escherichia coli; test: Bactericidal activity against katG,katE gene-deficient Escherichia coli K-12 3201 after 2 hrs relative to wild-type; assay type: functional
[38] = system: Escherichia coli; test: Bactericidal activity against sodA, sodB gene-deficient Escherichia coli K-12 3156 after 18 hrs; assay type: functional; conditions: K-12 3156, 18 h

Row | SMILES | Activity [5] | Activity [6] | Activity [7] | Activity [8] | MBC [9] | MBC [11] | MBC [14] | MIC [15] | MBC [17] | MBC [19] | MBC [23] | MIC [25] | MIC [26] | MIC [28] | MIC [29] | MBC [30] | MIC [31] | MIC [33] | MIC [35] | MIC [36] | further results
1 | O=C(N[C@H](CO)[C@H](O)c1ccc([N+](=O)[O-])cc1)C(Cl)Cl | – | – | – | – | – | – | – | – | – | – | – | – | – | – | – | – | – | – | – | – | Activity [1]: inactive; Activity [2]: inactive; Activity [3]: inactive; Activity [4]: inactive
2 | CCn1cc(C(=O)O)c(=O)c2cc3c(cc21)OCO3 | Active | Active | Active | Active | – | – | – | – | – | – | – | – | – | – | – | – | – | – | – | – | –
3 | CCn1cc(C(=O)O)c(=O)c2cc(F)c(N3CCNCC3)cc21 [NORFLOXACIN] | Active | Active | Active | Active | 0.16 µg/mL (≈ 0.501 µM) | 0.32 µg/mL (≈ 1 µM) | 0.32 µg/mL (≈ 1 µM) | 0.04 µg/mL | 0.32 µg/mL (≈ 1 µM) | 0.16 µg/mL (≈ 0.501 µM) | 0.32 µg/mL (≈ 1 µM) | 0.04 µg/mL | 0.04 µg/mL | 0.04 µg/mL | 0.04 µg/mL | 0.32 µg/mL (≈ 1 µM) | 0.04 µg/mL | 0.04 µg/mL | 0.08 µg/mL | 0.04 µg/mL | fold change (FC) [10]: 10; Activity [12]: Active; fold change (FC) [13]: 10; fold change (FC) [16]: 10; fold change (FC) [18]: 10; fold change (FC) [20]: 10; fold change (FC) [21]: 10; fold change (FC) [22]: 10; Activity [24]: Active; fold change (FC) [27]: 10; MBC [32]: 0.16 µg/mL (≈ 0.501 µM); fold change (FC) [34]: 10; fold change (FC) [37]: 10; MBC [38]: 0.16 µg/mL (≈ 0.501 µM)
4 | O=C(O)c1cn(C2CC2)c2cc(N3CCNCC3)c(F)cc2c1=O | Active | Active | Active | Active | – | – | – | – | – | – | – | – | – | – | – | – | – | – | – | – | –
5 | c1ccc(-c2ccccn2)nc1 [DIPYRIDYL] | – | – | – | – | – | – | – | 500 µM | – | – | – | 500 µM | 500 µM | 500 µM | 500 µM | – | 500 µM | 500 µM | 500 µM | 500 µM | –
6 | NC[C@H]1O[C@H](O[C@H]2[C@H](O)[C@@H](O[C@H]3O[C@H](CO)[C@@H](O)[C@H](N)[C@H]3O)[C@H](N)C[C@@H]2N)[C@H](O)[C@@H](O)[C@@H]1O [KANAMYCIN] | – | – | – | – | 20 µg/mL (≈ 41.3 µM) | 20 µg/mL (≈ 41.3 µM) | 20 µg/mL (≈ 41.3 µM) | 0.6 µg/mL | 20 µg/mL (≈ 41.3 µM) | 20 µg/mL (≈ 41.3 µM) | 20 µg/mL (≈ 41.3 µM) | 0.6 µg/mL | 2.4 µg/mL | 0.6 µg/mL | 0.6 µg/mL | 20 µg/mL (≈ 41.3 µM) | 0.6 µg/mL | 0.6 µg/mL | 1.2 µg/mL | 0.6 µg/mL | MBC [32]: 10 µg/mL (≈ 20.6 µM); MBC [38]: 10 µg/mL (≈ 20.6 µM)
7 | CC1(C)S[C@@H]2[C@H](NC(=O)[C@H](N)c3ccccc3)C(=O)N2[C@H]1C(=O)O [AMPICILLIN] | – | – | – | – | 80 µg/mL (≈ 229 µM) | 80 µg/mL (≈ 229 µM) | 80 µg/mL (≈ 229 µM) | 15 µg/mL | 80 µg/mL (≈ 229 µM) | 80 µg/mL (≈ 229 µM) | 80 µg/mL (≈ 229 µM) | 15 µg/mL | 15 µg/mL | 15 µg/mL | 15 µg/mL | 80 µg/mL (≈ 229 µM) | 15 µg/mL | 15 µg/mL | 30 µg/mL | 15 µg/mL | MBC [32]: 40 µg/mL (≈ 114 µM); MBC [38]: 20 µg/mL (≈ 57.2 µM)
